Screens from PubChem BioAssay.
SENP6 block = SENP6 protease inhibitors, primary screen, biochemical, luminescence, uHTS. Recombinant SENP6 catalytic domain, aminoluciferin luminescence. 1.8% of 330,000 active. AID 2599, 2010. Sentrin-specific protease 6 (Homo sapiens), Q9GZR1. inhibition, % at 10 µM;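 active means inhibition above about 50% at the single tested dose, limit read from the data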;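 further: plate controls were DMSO wells with enzyme for no effect and DMSO wells lacking enzyme for full effect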
SENP8 block-1 = human SENP8 protease inhibitors, primary screen, biochemical, fluorescence, Nedd8 protein substrate, uHTS. 0.64% of 360,000 active. recombinant SENP8. Sentrin-specific protease 8 (Homo sapiens), Q96LD8. inhibition, % at 20 µM; in the data active means inhibition mostly above about 40%, no sharp cut-off; inactive means mostly below about 27%
Target sequence (Q96LD8 whole entry, looked up): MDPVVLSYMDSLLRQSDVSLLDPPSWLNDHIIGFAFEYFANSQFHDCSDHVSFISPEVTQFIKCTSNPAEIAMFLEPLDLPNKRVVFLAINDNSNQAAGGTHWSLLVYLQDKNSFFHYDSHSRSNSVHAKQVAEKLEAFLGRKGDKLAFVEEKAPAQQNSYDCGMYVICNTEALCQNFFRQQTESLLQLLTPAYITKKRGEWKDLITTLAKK
UBC13 polyUb = UBC13 polyubiquitin chain formation inhibitors, primary screen, biochemical, TR-FRET, uHTS; Ubiquitin-conjugating enzyme E2 N (Homo sapiens), P61088; inhibition, % at 20 µM; 0.47% of 330,000 active; AID 485273, 2010; in the data active means inhibition above about 45%, passing the limit was not always enough; inconclusive means no clear call, values can overlap the other calls
Target sequence (P61088 whole entry, looked up): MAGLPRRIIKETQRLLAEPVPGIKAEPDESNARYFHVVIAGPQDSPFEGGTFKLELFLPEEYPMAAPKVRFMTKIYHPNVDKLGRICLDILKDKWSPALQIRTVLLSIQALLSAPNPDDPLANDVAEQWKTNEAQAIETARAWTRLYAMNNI
Apaf-1 inh = inhibitors of human Apaf-1 apoptosome, primary screen, biochemical, DEVD-Rh110 fluorescence, uHTS; inhibition, % at 20 µM; 0.71% of 330,000 active; reconstituted apoptosome caspase-3 activity; Apoptotic protease-activating factor 1 (Homo sapiens), O14727; active means inhibition of at least 40% at 20 µM;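 further: plate controls were DMSO wells for no effect and DEVD-CHO caspase inhibitor wells for full effect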
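Material: reconstituted apoptosome with Apaf-1, cytochrome c, caspase-9, procaspase-3, dATP. Technique: Rh110 fluorescence intensity. Buffer or medium: pH 7.5 Hepes buffer with CHAPS, BSA, DTT. Times: 30 min plus 50 min, RT.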
SENP8 block-2 = SENP8 protease inhibitors, primary screen, biochemical, luminescence; inhibition, % at 10 µM; 1.2% of 330,000 active; Sentrin-specific protease 8 (Homo sapiens), Q96LD8; purified SENP8, Z-RLRGG-aminoluciferin cleavage; AID 2540, 2010; in the data active means inhibition above about 50%
SENP7 block = SENP7 protease inhibitors, primary screen, biochemical, luminescence, uHTS | 1.5% of 330,000 active | recombinant SENP7, Z-RLRGG-aminoluciferin luminescence, 40 min | Sentrin-specific protease 7 (Homo sapiens), Q9BQF6 | inhibition, % at 5 µM;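 active means inhibition above about 50% at the single test dose, limit read from the data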;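 further: plate controls were DMSO with enzyme for no effect and no enzyme buffer wells for full effect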
SENP8 conf = SENP8 protease inhibitors, retest, confirmation, biochemical, luminescence, single concentration | shares compounds with SENP7 block | Recombinant SENP8, Z-RLRGG-aminoluciferin luminescence, 60 min | inhibition, % at 12.5 µM | 40% of 6,200 active;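 active means mean inhibition across replicates above about 50%, limit read from the data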
SENP6 conf = SENP6 protease inhibitors, confirmation, biochemical, luminescence, single concentration | 58% of 6,200 active | inhibition, % at 12.5 µM | AID 488915, 2010 | recombinant SENP6, Z-RLRGG-aminoluciferin luminescence | shares compounds with SENP7 block
SENP7 conf = SENP7 protease inhibitors, retest, confirmation, biochemical, luminescence, single concentration | inhibition, % at 12.5 µM | AID 488917, 2010 | 69% of 6,200 active | shares compounds with SENP7 block | recombinant SENP7, Z-RLRGG-aminoluciferin luminescence, 40 min
Casp3 select = caspase-3 protease inhibitors, confirmation, selectivity assay for SENP inhibitor project, biochemical, single concentration. shares compounds with SENP7 block. inhibition, % at 12.5 µM. 60% of 6,200 active. purified caspase-3, Z-DEVD-aminoluciferin luminescence, 60 min;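 active means mean inhibition above about 50%, limit read from the data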;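 further: plate controls were enzyme with DMSO for no effect and wells without caspase-3 for full effect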
Target sequence (P42574 28-227 limits assumed): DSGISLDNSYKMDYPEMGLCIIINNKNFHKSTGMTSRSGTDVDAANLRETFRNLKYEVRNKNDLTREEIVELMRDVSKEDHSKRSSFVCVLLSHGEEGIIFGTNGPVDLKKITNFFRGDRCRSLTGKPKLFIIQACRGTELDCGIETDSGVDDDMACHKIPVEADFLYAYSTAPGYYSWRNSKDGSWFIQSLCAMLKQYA
Luc interf = luminescence interference (SENP counter-screen); AID 488919; shares compounds with SENP7 block; inhibition, % at 12.5 µM; 39% of 6,200 active; Pre-incubated SENP8/Z-RLRGG-aminoluciferin, luciferase luminescence interference;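 active means mean inhibition above about 50% when retested at one dose, limit read from the data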;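 further: plate controls were DMSO wells with completed reaction for no effect and substrate without enzyme for full effect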
Active calls of the source: *; i = inactive; ? = inconclusive; . = no result shown. An excerpt weighted towards active compounds, which were near 3% of everything screened.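 How the source made its calls, unless noted: active means mean inhibition above about 50% in the one-dose retest (limit read from the data); inactive means the rest.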

SMILES	SENP6 block	SENP8 block-1	UBC13 polyUb	Apaf-1 inh	SENP8 block-2	SENP7 block	SENP8 conf	SENP6 conf	SENP7 conf	Casp3 select	Luc interf
CCN(CC)C(=O)c1ccc(COc2ccccc2Cl)cc1	13	24	6	12	-10	10	.	.	.	.	.
C=CCN(C(=O)CCC(=O)Nc1cc(C)on1)C(C(=O)NC(C)(C)CC)c1cccc(OC)c1OC (centres undefined)	-14	12	-4	3	-9	-3	.	.	.	.	.
COc1ccc(-n2nc3ccc(N)cc3n2)cc1	.	i	.	.	.	.	.	.	.	.	.
O=C(O)c1ccc(COc2ccccc2Cl)cc1	72*	2	-14	2	57*	31	8	66*	91*	85*	70*
CCc1cc(C(=O)Nc2ncccc2O)sc1C	66*	1	-1	2	40	67*	52*	53*	86*	81*	63*
Cc1cc(C)c2sc(NC(=O)C3=COCCO3)nc2c1	67*	-27	-1	22	45	62*	44	65*	89*	56*	45
CCCCOC(=O)Nc1ccc2c(C)cc(=O)oc2c1	-34	-294	12	8	35	62*	3	3	50*	48	15
O=C(C[n+]1ccc2ccccc2c1)c1cccc2ccccc12	-3	-11	-20	17	10	3	.	.	.	.	.
Nc1ccc(-c2cnc3ccccc3n2)cc1	62*	-100	-2	3	55*	62*	59*	55*	86*	75*	61*
COc1cc(/C=C2\OC(=O)c3c(OC)cccc32)ccc1O	64*	-402	-20	13	24	47	26	29	82*	58*	68*
CC(C)(C)c1ccc(-n2ncc3c2CCCC3NC(=O)c2ccco2)cc1 (centres undefined)	.	2	.	.	.	.	.	.	.	.	.
O=C(N/N=C/c1ccc(OC(=O)c2cccs2)cc1)c1ccccn1	21	-17	-8	3	13	74*	8	15	2	7	1
O=C(O)C1CCN(C(=O)c2ccccc2Cl)CC1	8	8	9	-20	-5	-2	.	.	.	.	.
COc1ccc(CCN(C)C(=O)CNC(=O)c2ccc3c(c2)OCO3)cc1OC	-12	2	-2	5	-4	-8	.	.	.	.	.
COc1cc(OC)c(NS(=O)(=O)c2c(C)[nH]c(=O)[nH]c2=O)cc1Cl	-16	14	-2	-1	2	3	.	.	.	.	.
O=C(NCCO)c1ccc(Cl)c(Cl)c1	-25	9	-7	5	-11	-4	.	.	.	.	.
COc1ccc(OCC(O)COc2ccc(C(=O)O)cc2)cc1 (centres undefined)	-4	16	4	-15	0	2	.	.	.	.	.
COc1ccc(Cl)cc1NC(=O)CN1CCc2ccccc2C1	6	4	2	13	-7	-8	.	.	.	.	.
Nc1cccnc1Sc1ccc(Cl)cc1	55*	-44	-5	-2	42	36	-5	-7	-10	-5	-4
O=C1c2c(O)cccc2C(C2OC(CO)[C@@H](O)[C@H](O)[C@H]2O)c2cc(CO)cc(O)c21 (some centres undefined)	-10	10	-4	5	0	11	.	.	.	.	.
COc1ccc(N/N=C(/N=Nc2nc(C)cc(=O)[nH]2)c2ccccc2)cc1	68*	19	-127	12	36	35	13	11	25	48	29
Cc1ccc(-c2csc(NC(=O)COC(=O)c3cccc(S(=O)(=O)N4CCOCC4)c3)n2)cc1	51*	.	-5	10	0	36	52*	51*	83*	70*	53*
CC(C)COC(=O)c1ccc2c(c1O)C(=O)c1ccccc1C2=O	81*	35	-45	24	37	93*	85*	88*	95*	59*	52*
O=C(Nc1ccc(Br)cn1)c1ccc2ccccc2c1	-1	0	-3	6	-11	61*	-9	-7	-2	8	3
Cc1ccc(C(=O)c2sc3nsc(C)c3c2N)cc1	57*	16	4	5	27	53*	12	27	60*	41	11
SMILES	SENP6 block	SENP8 block-1	UBC13 polyUb	Apaf-1 inh	SENP8 block-2	SENP7 block	SENP8 conf	SENP6 conf	SENP7 conf	Casp3 select	Luc interf
COC(=O)C[C@H]1C[C@@H]2c3cc(NS(=O)(=O)c4cccc(OC)c4)ccc3O[C@@H]2[C@@H](CO)O1	.	10	.	.	.	.	.	.	.	.	.
CC(C)c1ccc2oc(-c3ccc(N)cc3)nc2c1	94*	-277	-3	36	86*	93*	94*	95*	100*	69*	94*
O=C(N/N=C/c1ccccc1Cl)c1nc2ccc([N+](=O)[O-])cc2c(=O)[nH]1	57*	-50	-60	6	75*	46	47	53*	48	50*	45
COc1ccc(OCC(=O)Nc2nccs2)cc1	26	13	-9	2	62*	83*	78*	79*	95*	93*	79*
CC(=NNC(=O)CCC(=O)Nc1ccccc1Cl)c1ccco1	-11	3	-4	-1	-3	6	.	.	.	.	.
O=C(Nc1cccc(Cl)c1)c1cc(-c2ccco2)on1	83*	-5	2	13	78*	87*	36	81*	97*	77*	42
CN(C)CCCNC(=O)/C(=C/c1ccc(-c2ccc([N+](=O)[O-])cc2)o1)NC(=O)c1ccccc1	-20	-18	-18	9	12	5	.	.	.	.	.
CCOc1cc(/C=C2\SC(=S)N(Nc3ccccc3)C2=O)ccc1O	85*	35	-90	22	45	44	60*	69*	81*	24	55*
COc1ccc(CCC(=O)NNC(=O)Nc2cc(Cl)ccc2C)cc1	-1	10	2	3	10	-36	.	.	.	.	.
COc1cc(OC)cc(C(=O)N[C@H](C(=O)Nc2c(C)n(C)n(-c3ccccc3)c2=O)C(C)C)c1	-13	2	-9	-7	-2	5	.	.	.	.	.
